Experiments:
[1] = target: T1, Sphingosine 1-phosphate receptor 1 (Homo sapiens, UniProt P21453); experiment: Antagonist activity at S1P1 receptor expressed in HEK293 cells assessed as inhibition of S1P-induced cAMP response after 90 mins by spectrophotometry; assay type: functional, cell-based
[2] = Drug uptake in nu/nu homozygous mouse plasma at 100 mg/kg, po as a suspension in 10% NMP/corn oil after 4 hrs by HPLC/MS/MS analysis; assay type: ADME, organism-based; design: dose 100 mg/kg, route oral
How it was run: (§1)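 Female Nu/Nu mice (~8 wk, 20-22 g) given a single 100 mpk oral dose at 10 mL/kg. Vehicles: 10% EtOH/45% or 40% PEG400/water + 1 molar equiv HCl, 10% EtOH/40% PEG400/20% Captisol + HCl, or 10% NMP/90% corn oil. Heparinized blood collected 1 and 4 h post-dose; plasma analysed by HPLC/MS/MS.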

[3] = Drug uptake in nu/nu homozygous mouse plasma at 100 mg/kg, po as a suspension in 10% NMP/corn oil after 24 hrs by HPLC/MS/MS analysis; assay type: ADME, organism-based; design: dose 100 mg/kg, route oral
[4] = Drug uptake in nu/nu homozygous mouse plasma at 100 mg/kg, po as a suspension in 10% NMP/corn oil after 1 hr by HPLC/MS/MS analysis; assay type: ADME, organism-based; design: dose 100 mg/kg, route oral; how it was run: as §1
Cytochrome P450 2D6 = Cytochrome P450 2D6 (Homo sapiens, UniProt P10635); experiment: Inhibition of human CYP2D6 using bufuralol as substrate by LC/MS/MS analysis; assay type: ADME
How it was run: (§2)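 Pooled human liver microsomes in 100 mM potassium phosphate, pH 7.4, at 37 °C with 1000 µM NADPH for 15 min. Microsomes 0.15 mg/mL for CYP2C9 and CYP2D6, 0.25 mg/mL for CYP3A4. Inhibitor tested at six concentrations (0.2–50 µM). Reactions quenched with acetonitrile; metabolite measured by LC/MS/MS; IC50 from 4-parameter sigmoidal fit.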

Cytochrome P450 2C9 = Cytochrome P450 2C9 (Homo sapiens, UniProt P11712); experiment: Inhibition of human CYP2C9 using tolbutamide as substrate by LC/MS/MS analysis; assay type: ADME; how it was run: as §2
Cytochrome P450 3A4 = Cytochrome P450 3A4 (Homo sapiens, UniProt P08684); experiment: Inhibition of human CYP3A4 using testosterone as substrate by LC/MS/MS analysis; assay type: ADME; how it was run: as §2
[5] = target: Sphingosine 1-phosphate receptor 2 (Homo sapiens, UniProt O95136); experiment: Antagonist activity at S1P2 receptor expressed in HEK293 cells assessed as inhibition of S1P-induced tango beta-arrestin recruitment preincubated for 30 mins prior S1P addition measured after 16 to 18 hrs by luciferase reporter gene assay; assay type: functional, cell-based
[6] = Metabolic stability of the compound in mouse liver microsomes assessed as compound oxidation measuring disappearance of compound at 15 uM after 30 mins by LC/MS/MS analysis; assay type: ADME, Microsome; conditions: read-out: Drug degradation
How it was run: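 Incubated in duplicate for 30 min at 37 °C: 15 µM compound, 0.15% DMSO, 0.5 mg/mL mouse liver microsomes, 1 mM NADPH, 100 mM potassium phosphate pH 7.4. Stopped with acetonitrile containing 0.1% formic acid. Parent remaining measured by LC/MS/MS; disappearance calculated relative to no-NADPH controls.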

[7] = target: T1, Sphingosine 1-phosphate receptor 1; experiment: Antagonist activity at S1P1 receptor expressed in HEK293 cells assessed as inhibition of S1P-induced tango beta-arrestin recruitment preincubated for 30 mins prior S1P addition measured after 16 to 18 hrs by luciferase reporter gene assay; assay type: functional, cell-based
[8] = target: Sphingosine 1-phosphate receptor 3 (Homo sapiens, UniProt Q99500); experiment: Antagonist activity at S1P3 receptor expressed in HEK293 cells assessed as inhibition of S1P-induced tango beta-arrestin recruitment preincubated for 30 mins prior S1P addition measured after 16 to 18 hrs by luciferase reporter gene assay; assay type: functional, cell-based
[9] = Antitumor activity against human MDA-MB-231T cells xenografted in athymic nude mouse assessed as tumor growth inhibition at 100 mg/kg, po qd for 14 days post implantation measured for 14 days; assay type: functional; conditions: 336 h, read-out: TGI
How it was run: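 MDA-MB-231T cells grown in DMEM with 10% FBS. 1 x 10⁶ cells in ice-cold HBSS implanted into the mammary fat pad of female athymic nude (NCr) mice, 5-8 wk. Daily oral dosing at 10 mL/kg, solutions made fresh daily. Tumor weight measured twice weekly; TGI calculated against vehicle and staging-day weights; 2-tailed t-test, p<0.05.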

[10] = Drug uptake in nu/nu homozygous mouse plasma at 100 mg/kg, po after 1 hr by HPLC/MS/MS analysis; assay type: ADME, organism-based; design: dose 100 mg/kg, route oral; how it was run: as §1
[11] = Drug uptake in nu/nu homozygous mouse plasma at 100 mg/kg, po after 4 hrs by HPLC/MS/MS analysis; assay type: ADME, organism-based; design: dose 100 mg/kg, route oral; how it was run: as §1

Chain of Cytochrome P450 3A4 (P08684 whole entry): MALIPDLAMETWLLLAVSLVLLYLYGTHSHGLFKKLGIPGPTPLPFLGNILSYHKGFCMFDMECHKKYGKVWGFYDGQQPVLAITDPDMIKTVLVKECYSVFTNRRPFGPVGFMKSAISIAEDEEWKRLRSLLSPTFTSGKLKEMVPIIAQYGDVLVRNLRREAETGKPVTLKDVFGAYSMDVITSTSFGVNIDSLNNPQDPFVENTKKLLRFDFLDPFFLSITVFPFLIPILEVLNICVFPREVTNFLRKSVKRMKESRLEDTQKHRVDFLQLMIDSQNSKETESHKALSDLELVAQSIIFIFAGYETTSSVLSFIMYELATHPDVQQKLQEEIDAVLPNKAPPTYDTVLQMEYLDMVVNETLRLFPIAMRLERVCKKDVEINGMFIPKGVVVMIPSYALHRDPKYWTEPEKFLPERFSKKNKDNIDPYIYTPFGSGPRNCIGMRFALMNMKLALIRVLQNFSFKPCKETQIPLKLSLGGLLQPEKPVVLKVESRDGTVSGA
Chain of Sphingosine 1-phosphate receptor 2 (O95136 whole entry): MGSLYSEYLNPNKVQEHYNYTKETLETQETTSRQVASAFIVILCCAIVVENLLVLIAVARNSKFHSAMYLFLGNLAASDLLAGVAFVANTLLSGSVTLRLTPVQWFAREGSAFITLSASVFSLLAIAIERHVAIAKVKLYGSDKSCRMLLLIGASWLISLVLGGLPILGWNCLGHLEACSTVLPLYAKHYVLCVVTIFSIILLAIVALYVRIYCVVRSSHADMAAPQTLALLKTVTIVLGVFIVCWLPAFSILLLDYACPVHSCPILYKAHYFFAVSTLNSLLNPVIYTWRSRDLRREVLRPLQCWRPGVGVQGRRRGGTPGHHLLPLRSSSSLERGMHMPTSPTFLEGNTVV
Chain of Sphingosine 1-phosphate receptor 3 (Q99500 whole entry): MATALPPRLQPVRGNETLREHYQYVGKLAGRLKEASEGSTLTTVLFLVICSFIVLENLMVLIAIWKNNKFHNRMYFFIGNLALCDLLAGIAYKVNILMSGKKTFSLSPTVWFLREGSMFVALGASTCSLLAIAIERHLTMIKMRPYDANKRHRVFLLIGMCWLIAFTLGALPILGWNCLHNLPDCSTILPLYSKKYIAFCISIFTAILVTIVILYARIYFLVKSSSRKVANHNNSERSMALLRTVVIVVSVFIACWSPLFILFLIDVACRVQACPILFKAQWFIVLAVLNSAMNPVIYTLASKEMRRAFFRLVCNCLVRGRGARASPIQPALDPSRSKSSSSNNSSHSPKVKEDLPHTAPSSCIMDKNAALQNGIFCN
Chain of Cytochrome P450 2D6 (P10635 whole entry): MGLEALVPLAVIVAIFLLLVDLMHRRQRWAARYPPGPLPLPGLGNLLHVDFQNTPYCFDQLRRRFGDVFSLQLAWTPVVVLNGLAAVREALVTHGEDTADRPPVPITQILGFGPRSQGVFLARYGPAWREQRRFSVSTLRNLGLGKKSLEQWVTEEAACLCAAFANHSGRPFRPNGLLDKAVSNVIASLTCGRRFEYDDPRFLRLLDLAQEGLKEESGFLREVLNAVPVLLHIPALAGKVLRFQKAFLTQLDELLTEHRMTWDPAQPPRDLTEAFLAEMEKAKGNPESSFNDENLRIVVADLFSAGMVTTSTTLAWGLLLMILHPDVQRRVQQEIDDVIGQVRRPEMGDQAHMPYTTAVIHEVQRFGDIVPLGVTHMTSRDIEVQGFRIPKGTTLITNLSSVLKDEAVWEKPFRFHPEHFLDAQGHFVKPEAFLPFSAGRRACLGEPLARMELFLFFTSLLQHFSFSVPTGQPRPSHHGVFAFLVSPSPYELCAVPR
T1 sequence (P21453 whole entry): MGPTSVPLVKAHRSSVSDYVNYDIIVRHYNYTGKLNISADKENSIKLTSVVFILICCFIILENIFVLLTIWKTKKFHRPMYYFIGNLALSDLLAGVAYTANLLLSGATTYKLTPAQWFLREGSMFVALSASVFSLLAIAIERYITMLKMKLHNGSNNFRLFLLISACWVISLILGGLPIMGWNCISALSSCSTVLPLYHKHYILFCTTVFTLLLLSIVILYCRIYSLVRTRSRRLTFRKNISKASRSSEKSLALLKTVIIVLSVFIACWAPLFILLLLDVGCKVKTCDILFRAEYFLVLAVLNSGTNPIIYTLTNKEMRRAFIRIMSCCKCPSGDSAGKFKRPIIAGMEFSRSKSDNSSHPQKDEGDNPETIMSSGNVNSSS
Chain of Cytochrome P450 2C9 (P11712 whole entry): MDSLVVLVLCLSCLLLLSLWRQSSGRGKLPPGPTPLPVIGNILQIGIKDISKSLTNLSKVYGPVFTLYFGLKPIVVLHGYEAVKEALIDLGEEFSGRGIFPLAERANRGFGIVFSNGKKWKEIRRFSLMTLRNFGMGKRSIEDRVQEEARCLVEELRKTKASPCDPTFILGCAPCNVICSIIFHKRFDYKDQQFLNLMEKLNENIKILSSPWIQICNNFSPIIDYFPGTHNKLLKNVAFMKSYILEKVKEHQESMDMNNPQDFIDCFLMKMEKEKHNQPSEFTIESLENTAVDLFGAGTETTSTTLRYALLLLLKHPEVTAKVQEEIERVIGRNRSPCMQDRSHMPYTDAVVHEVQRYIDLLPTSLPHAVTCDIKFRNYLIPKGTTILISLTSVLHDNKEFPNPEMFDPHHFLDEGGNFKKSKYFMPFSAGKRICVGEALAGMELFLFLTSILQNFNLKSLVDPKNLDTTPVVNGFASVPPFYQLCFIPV

Row | IC50 [1] [nM] | concentration at 4 h [2] [µM] | IC50 (Cytochrome P450 2D6) [nM] | IC50 (Cytochrome P450 2C9) [nM] | IC50 (Cytochrome P450 3A4) [µM] | SMILES | further results
1 | > 10000 |  |  |  |  | O=C(Cc1cnc[nH]1)N[C@@H](COCc1ccccc1)C(=O)Nc1ccc(-c2ccccc2)cc1 | 
2 | 14 |  |  |  |  | O=C(Cc1cnc[nH]1)N[C@@H](CCCc1ccccc1)C(=O)Nc1ccc(Oc2ccccc2)cc1 | 
3 | 752 |  |  |  |  | C[C@H](NC(=O)Cc1cnc[nH]1)C(=O)Nc1ccc(Oc2ccc(Cl)cc2)cc1 | 
4 | 326 |  |  |  |  | O=C(Cc1cnc[nH]1)N[C@@H](Cc1ccccc1)C(=O)Nc1ccc(Oc2ccc(Cl)cc2)cc1 | 
5 | 181 |  |  |  |  | CN(C(=O)Cc1c[nH]cn1)[C@@H](COCc1ccccc1)C(=O)Nc1ccc(Oc2ccccc2)cc1 | 
6 | 8280 |  |  |  |  | CN(C(=O)[C@H](COCc1ccccc1)NC(=O)Cc1cnc[nH]1)c1ccc(Oc2ccccc2)cc1 | 
7 | 84.7 | 9.8 | 1180 | < 205 | 7.15 | O=C(Nc1ccc(Oc2ccc(F)cc2)cc1)[C@@H]1C[C@@H](Cc2ccccc2)CN1C(=O)Cc1cnc[nH]1 | concentration at 1 h [4]: 26.2 µM
8 | 158 | 27.2 | 663 | 213 | 0.301 | O=C(Nc1ccc(Oc2ccc(F)cc2)cc1)[C@@H]1C[C@@H](c2ccccc2)CN1C(=O)Cc1cnc[nH]1 | concentration at 24 h [3]: 5 µM
9 | 492 |  |  |  |  | O=C(Nc1ccc(Oc2ccc(F)cc2)cc1)[C@@H]1C[C@@H](c2ccccc2)CN1C(=O)Cn1cncn1 | 
10 | 6.8 | 86.4 | 392 | 2290 | > 20 | O=C(Nc1ccc(Oc2ccc(F)cc2)cc1)[C@@H]1C[C@@H](Cc2ccccc2)CN1C(=O)Cn1cncn1 | IC50 [5]: > 10 µM; concentration at 24 h [3]: 8.3 µM; metabolised at 0.5 h, 15 µM [6]: 13%; IC50 [7]: 45 nM; IC50 [8]: > 10 µM
11 | 5.8 | 104 | 7370 | 2190 | 12.6 | O=C(Nc1ccc(Oc2ccc(F)cc2)cc1)[C@@H]1C[C@@H](Cc2ccc(F)cc2)CN1C(=O)Cn1cncn1 | IC50 [5]: > 10 µM; concentration at 24 h [3]: 18 µM; metabolised at 0.5 h, 15 µM [6]: 8%; IC50 [7]: 13 nM; IC50 [8]: > 10 µM
12 | 48 |  | 3780 | 1350 | > 20 | O=C(Nc1ccc(Oc2ccc(F)cc2)cc1)[C@@H]1C[C@H](Cc2ccc(F)cc2)CN1C(=O)Cn1cncn1 | 
13 | > 1000 |  |  |  |  | O=C(Nc1ccc(Oc2ccc(F)cc2)cc1)[C@H]1C[C@H](Cc2ccc(F)cc2)CN1C(=O)Cn1ccnn1 | 
14 | 4.8 | 23 | > 50000 | 17400 | > 20 | O=C(Nc1ccc(Oc2ccc(F)cc2)cc1)[C@@H]1C[C@@H](Cc2ccc(F)cc2)CN1C(=O)Cn1nccn1 | inhibition in vivo at 100 mg/kg [9]: 60%; IC50 [5]: > 10 µM; concentration at 24 h [3]: 2 µM; IC50 [7]: 21 nM; IC50 [8]: > 10 µM
15 | 718 |  |  |  |  | CN(CC(=O)NC(COCc1ccccc1)C(=O)Nc1ccc(Oc2ccccc2)cc1)C(=O)c1ccccc1 (racemic) | concentration at 1 h [10]: < 19 nM; IC50 [5]: > 10 µM; metabolised at 0.5 h, 15 µM [6]: 89%; concentration at 4 h [11]: < 19 nM; IC50 [7]: 2800 nM; IC50 [8]: > 10 µM
16 | 286 |  |  |  |  | O=C(CCCC(=O)c1cccs1)NC(COCc1ccccc1)C(=O)Nc1ccc(Oc2ccccc2)cc1 (racemic) | 
17 | 297 |  |  |  |  | O=C(NC(COCc1ccccc1)C(=O)Nc1ccc(Oc2ccccc2)cc1)C1CC1 (racemic) | 

Row | SMILES | IC50 [1] [nM] | concentration at 4 h [2] [µM] | IC50 (Cytochrome P450 2D6) [nM] | IC50 (Cytochrome P450 2C9) [nM] | IC50 (Cytochrome P450 3A4) [µM] | further results
18 | O=C(Nc1ccc(Oc2ccc(F)cc2)cc1)[C@@H]1CN(Cc2ccccc2)CCN1C(=O)Cc1cnc[nH]1 | 84 | 6.3 |  |  |  | concentration at 24 h [3]: 9.2 µM
